Results taken from article PMC8451076 (International Journal of Nanomedicine, 2021).
Structures can show the parent of a compound that is named as a salt. Where two headings read alike, the source gives them in different places.

How the values were obtained:
[1] = Metabolism stability of BBR in intestinal S9; format: in vitro ADME; details: mouse, intestinal S9, pH 7.4
Procedure, shortened: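 Mouse intestinal S9 (2 mg/mL) plus test material (BBR final 10 μg/mL) in 50 mM Tris-HCl pH 7.4 was preincubated 5 min at 37°C, then started with NADPH (1 mg/mL). After 0.5 or 1 h, reactions were stopped with equal-volume chilled methanol containing carbamazepine internal standard and centrifuged. Residual BBR and demethylberberine were measured by LC-MS/MS.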

[2] = format: physicochemical
Procedure, shortened: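 Test material containing 10 mg BBR was enclosed in a blank capsule and run in a rotating-basket tester at 50 rpm and 37 ± 0.5°C. Medium was 900 mL HCl buffer (2.0 g NaCl, pH 1.2; sampled 5–90 min) or 0.2 M sodium phosphate (pH 6.8; sampled 2.5 min–6 h). Samples were 0.22-μm filtered and centrifuged, then BBR was quantified by LC-MS. n = 6.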

[3] = cited from earlier work; for oral bioavailability: purified constituents of TCMs
[4] = Transportation of BBR across MDCK-MDR1 cell monolayer; format: in vitro ADME, canine; details: dog
Procedure, shortened: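 MDCK-MDR1 cells were grown in DMEM/10% FBS/15 mM HEPES and seeded on polycarbonate Transwells (2×10^5 cells/mL) until TEER exceeded 500 Ω·cm2. Cells were equilibrated 20 min in HBSS (pH 7.2). BBR (final 10 μg/mL) was added apical or basolateral, and both sides were sampled after 2 or 4 h for LC-MS/MS. Papp = ΔQ/(Δt·A·C0), with A 0.33 cm2.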

[5] = Solubility of BBR in supersaturated aqueous solutions; format: physicochemical; details: water, thermodynamic from solid
Procedure, shortened: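 Supersaturated aqueous preparations, each at 10 mg/mL BBR, were sonicated 1 h and centrifuged at 16,000 rpm for 10 min. BBR in the supernatant was quantified by LC-MS. n = 6.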

Caco-2 cells = assay: Uptake of BBR in Caco-2 cells with endocytosis inhibitors; format: cell-based, human; details: Nnps containing 10 μg/mL BBR, 4 h, indomethacin 100 μg/mL, chlorpromazine 10 μg/mL, cytochalasin D 5 μM

## COc1ccc2cc3[n+](cc2c1OC)CCc1cc2c(cc1-3)OCO2 [BBR, berberine hydrochloride]
[1]
  half-life at 10 μg/mL: 2.48 h
[2]; artificial gastric juice (pH 1.2), 15 min
  dissolution rate of BBR: 7.5%
[2]; artificial gastric juice (pH 1.2), end point
  dissolution rate of BBR: 35.3%
[2]; artificial intestinal juice (pH 6.8), 15 min
  dissolution rate of BBR: 1.8%
[2]; artificial intestinal juice (pH 6.8), end point 6 h
  dissolution rate of BBR: 60.9%
[3]; oral
  bioavailability of oral BBR: 0.36%
  fraction of BBR excreted directly with feces after oral administration: approximately 56%
  intestinal elimination of the oral dose: 43.5%
[3]
  oral bioavailability: less than 5%
[4]
  Papp at 10 μg/mL: < 1 ×10⁻⁶ cm/s
[5]
  solubility at 1 h: ~3700 µg/mL

## CN(C)CCCN1c2ccccc2Sc2ccc(Cl)cc21 [Chlorpromazine, chlorpromazine]
Caco-2 cells
  effect of endocytosis inhibitor on uptake of BBR carried by the Nnps: promoted the uptake

## COc1ccc2c(c1)c(CC(=O)O)c(C)n2C(=O)c1ccc(Cl)cc1 [Indomethacin, indomethacin]
Caco-2 cells
  effect of endocytosis inhibitor on uptake of BBR carried by the Nnps: significantly reduced

## CC(C)=CCC[C@](C)(O[C@@H]1O[C@H](CO[C@@H]2OC[C@H](O)[C@H](O)[C@H]2O)[C@@H](O)[C@H](O)[C@H]1O)[C@H]1CC[C@]2(C)[C@@H]1[C@H](O)C[C@@H]1[C@@]3(C)CC[C@H](O[C@@H]4O[C@H](CO)[C@@H](O)[C@H](O)[C@H]4O[C@@H]4O[C@H](CO)[C@@H](O)[C@H](O)[C@H]4O)C(C)(C)[C@@H]3CC[C@]12C [Rb2, ginsenoside Rb2]
[3]
  oral bioavailability: less than 5%

## CC(C)=CCC[C@](C)(O[C@@H]1O[C@H](CO[C@@H]2OC[C@@H](O)[C@H](O)[C@H]2O)[C@@H](O)[C@H](O)[C@H]1O)[C@H]1CC[C@]2(C)[C@@H]1[C@H](O)C[C@@H]1[C@@]3(C)CC[C@H](O[C@@H]4O[C@H](CO)[C@@H](O)[C@H](O)[C@H]4O[C@@H]4O[C@H](CO)[C@@H](O)[C@H](O)[C@H]4O)C(C)(C)[C@@H]3CC[C@]12C [Rb3, ginsenoside Rb3]
[3]
  oral bioavailability: less than 5%

## CC(C)(O)[C@@H]1CC[C@](C)([C@H]2[C@@H](O)C[C@@]3(C)[C@@H]4C[C@H](O[C@@H]5O[C@H](CO)[C@@H](O)[C@H](O)[C@H]5O)[C@H]5C(C)(C)[C@@H](O[C@@H]6OC[C@@H](O)[C@H](O)[C@H]6O)CC[C@@]56C[C@@]46CC[C@]23C)O1 [astragaloside IV]
[3]
  oral bioavailability: less than 5%

## O=C(O)[C@H]1O[C@@H](Oc2cc3oc(-c4ccccc4)cc(=O)c3c(O)c2O)[C@H](O)[C@@H](O)[C@@H]1O [baicalin]
[3]
  oral bioavailability: less than 5%

## COc1cc(/C=C/C(=O)CC(=O)/C=C/c2ccc(O)c(OC)c2)ccc1O [curcumin]
[3]
  oral bioavailability: less than 5%

## C=C1[C@@H](C)[C@H]2[C@H](Cc3ccccc3)NC(=O)[C@]23[C@H](OC(C)=O)/C=C/[C@@](C)(O)C(=O)[C@@H](C)C/C=C/[C@H]3[C@@H]1O [cytochalasin D]
Caco-2 cells
  effect of endocytosis inhibitor on uptake of BBR carried by the Nnps: promoted the uptake

## CC(C)=CCC[C@](C)(O[C@@H]1O[C@H](CO[C@@H]2O[C@H](CO)[C@@H](O)[C@H](O)[C@H]2O)[C@@H](O)[C@H](O)[C@H]1O)[C@H]1CC[C@]2(C)[C@@H]1[C@H](O)C[C@@H]1[C@@]3(C)CC[C@H](O[C@@H]4O[C@H](CO)[C@@H](O)[C@H](O)[C@H]4O[C@@H]4O[C@H](CO)[C@@H](O)[C@H](O)[C@H]4O)C(C)(C)[C@@H]3CC[C@]12C [ginsenoside Rb1]
[3]
  oral bioavailability: less than 5%

## CC1(C)[C@@H](O[C@H]2O[C@H](C(=O)O)[C@@H](O)[C@H](O)[C@H]2O[C@@H]2O[C@H](C(=O)O)[C@@H](O)[C@H](O)[C@H]2O)CC[C@]2(C)[C@H]3C(=O)C=C4[C@@H]5C[C@@](C)(C(=O)O)CC[C@]5(C)CC[C@@]4(C)[C@]3(C)CC[C@@H]12 [glycyrrhizin]
[3]
  oral bioavailability: less than 5%

## Cc1coc2c1C(=O)C(=O)c1c-2ccc2c1CCCC2(C)C [tanshinone IIA]
[3]
  oral bioavailability: less than 5%
